From the RNAGym collection of RNA variant scans (doi:10.1002/anie.201605470)

B1: Osa-1-4 twister ribozyme (parent)
chain: CCGCCUAACACUGCCAAUGCCGGUCCCAAGCCCGGAUAAAAGUGGAGGGGGCGG

Variants of: B1
Assay: self-cleavage, relative activity (ratio to wild type); higher = more cleavage; co-transcriptional
How it was run: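 Relative activity is the fraction cleaved divided by that of the wild-type ribozyme. The library came from a DNA template for a 54-nucleotide Oryza sativa twister ribozyme, doped at the 48 positions downstream of the cleavage site with 97 % wild-type base and 1 % of each other base. After 2 h of in vitro transcription at 37 °C with co-transcriptional self-cleavage, the RNA was reverse-transcribed with a template-switching oligonucleotide, amplified by PCR and deep-sequenced, and reads with or without upstream sequence gave the cleavage status.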

Row | Variant | self-cleavage
1 | A16U C33A | 0.11
2 | A16U C33G | 0.04
3 | A16U C33U | 0.71
4 | A16U C52A | 0.97
5 | A16U C52G | 0.92
6 | A16U C52U | 0.92
7 | A16U G13A | 0.09
8 | A16U G13C | 0.02
9 | A16U G13U | 0.02
10 | A16U G19A | 0.89
11 | A16U G19C | 0.09
12 | A16U G19U | 0.26
13 | A16U G22A | 0.99
14 | A16U G22C | 0.11
15 | A16U G22U | 0.84
16 | A16U G23A | 0.49
17 | A16U G23C | 0.06
18 | A16U G23U | 0.09
19 | A16U G30A | 0.03
20 | A16U G30C | 0.04
21 | A16U G30U | 0.03
22 | A16U G34A | 0.73
23 | A16U G34C | 0.51
24 | A16U G34U | 0.67

Row | Variant | self-cleavage
25 | A16U G35A | 0.76
26 | A16U G35C | 0.17
27 | A16U G35U | 0.82
28 | A16U G42A | 0.8
29 | A16U G42C | 0.33
30 | A16U G42U | 0.73
31 | A16U G44A | 0.94
32 | A16U G44C | 0.91
33 | A16U G44U | 0.92
34 | A16U G45A | 0.36
35 | A16U G45C | 0.04
36 | A16U G45U | 0.1
37 | A16U G47A | 0.24
38 | A16U G47C | 0.08
39 | A16U G47U | 0.2
40 | A16U G48A | 0.08
41 | A16U G48C | 0.07
42 | A16U G48U | 0.06
43 | A16U G49A | 0.11
44 | A16U G49C | 0.06
45 | A16U G49U | 0.11
46 | A16U G50A | 0.67
47 | A16U G50C | 0.95
48 | A16U G50U | 0.94

Row | Variant | self-cleavage
49 | A16U G51A | 0.64
50 | A16U G51C | 0.16
51 | A16U G51U | 0.39
52 | A16U G53A | 0.85
53 | A16U G53C | 0.1
54 | A16U G53U | 0.4
55 | A16U G54A | 0.93
56 | A16U G54C | 0.88
57 | A16U G54U | 0.94
58 | A16U U12A | 0.92
59 | A16U U12C | 0.47
60 | A16U U12G | 0.16
61 | A16U U18A | 0.89
62 | A16U U18C | 0.87
63 | A16U U18G | 0.66
64 | A16U U24A | 0.15
65 | A16U U24C | 0.29
66 | A16U U24G | 0.02
67 | A16U U37A | 0.83
68 | A16U U37C | 1.06
69 | A16U U37G | 1
70 | A16U U43A | 0.85
71 | A16U U43C | 0.36
72 | A16U U43G | 0.33

Row | Variant | self-cleavage
73 | A17C | 0.76
74 | A17C A7C | 0.08
75 | A17C A7G | 0.1
76 | A17C A7U | 0.06
77 | A17C A8C | 0.08
78 | A17C A8G | 0.12
79 | A17C A8U | 0.06
80 | A17C A28C | 0.6
81 | A17C A28G | 0.05
82 | A17C A28U | 0.29
83 | A17C A29C | 0.03
84 | A17C A29G | 0.05
85 | A17C A29U | 0.04
86 | A17C A36C | 0.21
87 | A17C A36G | 0.75
88 | A17C A36U | 0.66
89 | A17C A38C | 0.71
90 | A17C A38G | 0.78
91 | A17C A38U | 0.66
92 | A17C A39C | 0.52
93 | A17C A39G | 0.86
94 | A17C A39U | 0.73
95 | A17C A40C | 0.06
96 | A17C A40G | 0.28

Row | Variant | self-cleavage
97 | A17C A40U | 0.16
98 | A17C A41C | 0.68
99 | A17C A41G | 0.68
100 | A17C A41U | 0.81
101 | A17C A46C | 0.05
102 | A17C A46G | 0.05
103 | A17C A46U | 0.05
104 | A17C C9A | 0.08
105 | A17C C9G | 0.12
106 | A17C C9U | 0.1
107 | A17C C11A | 0.06
108 | A17C C11G | 0.05
109 | A17C C11U | 0.14
110 | A17C C14A | 0.1
111 | A17C C14G | 0.25
112 | A17C C14U | 0.64
113 | A17C C15A | 0.7
114 | A17C C15G | 0.64
115 | A17C C15U | 0.77
116 | A17C C20A | 0.58
117 | A17C C20G | 0.1
118 | A17C C20U | 0.78
119 | A17C C21A | 0.15
120 | A17C C21G | 0.05

Row | Variant | self-cleavage
121 | A17C C21U | 0.69
122 | A17C C25A | 0.04
123 | A17C C25G | 0.03
124 | A17C C25U | 0.18
125 | A17C C26A | 0.03
126 | A17C C26G | 0.07
127 | A17C C26U | 0.19
128 | A17C C27A | 0.06
129 | A17C C27G | 0.03
130 | A17C C27U | 0.06
131 | A17C C31A | 0.03
132 | A17C C31G | 0.05
133 | A17C C31U | 0.16
134 | A17C C32A | 0.06
135 | A17C C32G | 0.08
136 | A17C C32U | 0.05
137 | A17C C33A | 0.05
138 | A17C C33G | 0.04
139 | A17C C33U | 0.16
140 | A17C C52A | 0.87
141 | A17C C52G | 0.9
142 | A17C C52U | 0.78
143 | A17C G13A | 0.04
144 | A17C G13C | 0.04

Row | Variant | self-cleavage
145 | A17C G13U | 0.02
146 | A17C G19A | 0.06
147 | A17C G19C | 0.04
148 | A17C G19U | 0.04
149 | A17C G22A | 0.21
150 | A17C G22C | 0.05
151 | A17C G22U | 0.06
152 | A17C G23A | 0.07
153 | A17C G23C | 0.03
154 | A17C G23U | 0.04
155 | A17C G30A | 0.04
156 | A17C G30C | 0.03
157 | A17C G30U | 0.03
158 | A17C G34A | 0.34
159 | A17C G34C | 0.14
160 | A17C G34U | 0.26
161 | A17C G35A | 0.6
162 | A17C G35C | 0.45
163 | A17C G35U | 0.6
164 | A17C G42A | 0.5
165 | A17C G42C | 0.21
166 | A17C G42U | 0.57
167 | A17C G44A | 0.81
